# Data reported in ChEMBL document CHEMBL4699489, “Optimized Opioid-Neurotensin Multitarget Peptides: From Design to Structure-Activity Relationship Studies” (J Med Chem, 2020).
# Numbered stars: 1 amine (or outer) side, 2 acyl side, 3 side chain; on linkers, the order of the positions; unused ones are H or OH. Square brackets hold non-standard residues; d marks the D form. Peptide text beside a SMILES is read from it. X1 = O=C1[C@@H](N[*:1])Cc2ccccc2CN1CCC(=O)[*:2]; X2 = O=C([C@@H]1Cc2cc(O)ccc2CN1[*:1])[*:2]; Dmt = Cc1cc(O)cc(C)c1C[C@H](N)C(=O)O; mTyr = N[C@@H](Cc1cccc(O)c1)C(=O)O; Tle = CC(C)(C)[C@H](N)C(=O)O
# Tests used:
# [1] = molecular target: T1, Mu-type opioid receptor (Homo sapiens, UniProt P35372); experiment: Displacement of [3H]-DAMGO from recombinant human mu opioid receptor expressed in CHO cell membrane incubated for 60 mins by liquid scintillation counting method; format: cell membranes
# T1 sequence (P35372 whole entry): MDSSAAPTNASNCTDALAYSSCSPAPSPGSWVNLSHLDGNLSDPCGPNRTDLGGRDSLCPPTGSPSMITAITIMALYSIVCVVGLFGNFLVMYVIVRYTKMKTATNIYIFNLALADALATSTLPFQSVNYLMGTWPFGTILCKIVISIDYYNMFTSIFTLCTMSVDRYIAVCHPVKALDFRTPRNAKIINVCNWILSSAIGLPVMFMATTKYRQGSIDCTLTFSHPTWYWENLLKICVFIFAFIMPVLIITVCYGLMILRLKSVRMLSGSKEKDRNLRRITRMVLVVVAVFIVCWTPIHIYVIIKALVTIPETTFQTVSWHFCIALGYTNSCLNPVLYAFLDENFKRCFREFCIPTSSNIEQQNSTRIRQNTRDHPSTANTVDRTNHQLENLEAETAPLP
# Outline: (§1)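 Membranes from CHO-hMOR, -hDOR or -hKOR cells, homogenized and washed in 50 mM Tris-HCl pH 7.4. Membranes (15–20 μg) incubated with [3H]DAMGO (MOR), [3H]diprenorphine (DOR) or [3H]U69,593 (KOR) plus graded peptide, 60 min at 25 °C. Nonspecific binding with 1–10 μM of the unlabelled ligand. GF/C filtration, scintillation counting. Ki by Cheng–Prusoff. Duplicate, three independent experiments.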
# [2] = molecular target: T2, Delta-type opioid receptor (Homo sapiens, UniProt P41143); experiment: Displacement of [3H]-Diprenorphine from recombinant human delta opioid receptor expressed in CHO cell membrane incubated for 60 mins by liquid scintillation counting method; format: cell membranes; outline: as §1
# T2 sequence (P41143 whole entry): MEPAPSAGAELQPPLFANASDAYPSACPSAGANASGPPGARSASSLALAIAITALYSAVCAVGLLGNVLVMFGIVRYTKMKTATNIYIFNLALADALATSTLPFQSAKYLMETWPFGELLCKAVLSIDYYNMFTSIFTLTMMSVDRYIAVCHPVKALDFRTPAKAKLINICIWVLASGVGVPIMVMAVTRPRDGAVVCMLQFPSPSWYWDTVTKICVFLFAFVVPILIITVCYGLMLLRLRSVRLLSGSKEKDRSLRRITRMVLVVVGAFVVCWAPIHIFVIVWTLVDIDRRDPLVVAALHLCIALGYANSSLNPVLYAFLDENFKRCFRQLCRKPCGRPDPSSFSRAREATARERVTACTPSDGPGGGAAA
# [3] = molecular target: T3, Kappa-type opioid receptor (Homo sapiens, UniProt P41145); experiment: Displacement of [3H]-U69593 from recombinant human kappa opioid receptor expressed in CHO cell membrane incubated for 60 mins by liquid scintillation counting method; format: cell membranes; outline: as §1
# T3 sequence (P41145 whole entry): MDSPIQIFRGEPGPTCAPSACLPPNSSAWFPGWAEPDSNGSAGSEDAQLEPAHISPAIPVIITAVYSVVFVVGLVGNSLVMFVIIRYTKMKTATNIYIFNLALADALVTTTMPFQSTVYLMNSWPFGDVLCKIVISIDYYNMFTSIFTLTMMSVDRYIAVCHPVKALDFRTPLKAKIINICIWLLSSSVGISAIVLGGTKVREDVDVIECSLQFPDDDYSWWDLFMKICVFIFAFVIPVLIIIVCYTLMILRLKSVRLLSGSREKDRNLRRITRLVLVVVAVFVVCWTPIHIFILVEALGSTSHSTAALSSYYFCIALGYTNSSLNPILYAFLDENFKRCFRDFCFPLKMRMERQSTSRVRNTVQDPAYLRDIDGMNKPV
# [4] = molecular target: T4, Neurotensin receptor type 1 (Homo sapiens, UniProt P30989); experiment: Displacement of [125I]-neurotensin from human recombinant NTS1 stably expressed in CHO-K1 cell membranes incubated for 60 mins by gamma counter method
# T4 sequence (P30989 whole entry): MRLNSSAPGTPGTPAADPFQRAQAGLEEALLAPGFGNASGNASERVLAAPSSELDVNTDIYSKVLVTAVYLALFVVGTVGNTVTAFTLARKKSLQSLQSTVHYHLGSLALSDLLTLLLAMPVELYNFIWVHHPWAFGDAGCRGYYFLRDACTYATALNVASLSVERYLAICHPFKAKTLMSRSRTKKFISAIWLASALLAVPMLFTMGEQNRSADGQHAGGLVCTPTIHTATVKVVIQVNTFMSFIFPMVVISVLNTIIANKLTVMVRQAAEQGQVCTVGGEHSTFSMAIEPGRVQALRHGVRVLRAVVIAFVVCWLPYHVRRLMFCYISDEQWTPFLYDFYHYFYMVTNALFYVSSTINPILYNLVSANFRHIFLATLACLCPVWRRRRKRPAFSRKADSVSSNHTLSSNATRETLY
# [5] = molecular target: Neurotensin receptor type 2 (Homo sapiens, UniProt O95665); experiment: Displacement of [125I]-neurotensin from human recombinant NTS2 stably expressed in human 1321N1 cell membranes incubated for 60 mins by gamma counter method
# Chain of Neurotensin receptor type 2 (O95665 whole entry): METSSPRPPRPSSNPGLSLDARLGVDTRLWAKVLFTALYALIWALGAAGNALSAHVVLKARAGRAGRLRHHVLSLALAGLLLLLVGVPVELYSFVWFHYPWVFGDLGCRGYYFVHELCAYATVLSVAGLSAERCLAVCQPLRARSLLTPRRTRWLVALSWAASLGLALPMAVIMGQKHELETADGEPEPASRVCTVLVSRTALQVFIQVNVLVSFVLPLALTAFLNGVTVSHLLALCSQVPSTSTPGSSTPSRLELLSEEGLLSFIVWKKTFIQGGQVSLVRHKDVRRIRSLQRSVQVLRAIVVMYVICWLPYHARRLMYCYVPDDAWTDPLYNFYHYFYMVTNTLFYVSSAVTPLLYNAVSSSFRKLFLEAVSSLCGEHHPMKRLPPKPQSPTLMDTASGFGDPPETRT
# [6] = molecular target: T1, Mu-type opioid receptor; experiment: Potency index, ratio of PK20 Ki to test compound Ki for displacement of [3H]-DAMGO from recombinant human mu opioid receptor expressed in CHO cell membranes
# [7] = molecular target: T1, Mu-type opioid receptor; experiment: Agonist activity at human MOR stably expressed in CHO cell membranes assessed as stimulation of [35S]-GTPgammaS binding incubated for 1 hr by liquid scintillation counting assay; format: functional
# Outline: (§2)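 Membranes from CHO cells stably expressing hMOR, hDOR or hKOR, prepared in 20 mM HEPES, 10 mM MgCl2, 100 mM NaCl, pH 7.4. Membranes (5–10 μg) incubated with 0.05 nM [35S]GTPγS, 10 μM GDP and graded peptide concentrations, 60 min at 25 °C. Nonspecific binding with 10 μM GTPγS, basal without ligand. GF/B filtration, scintillation counting. EC50 and Emax by nonlinear regression; Emax relative to DAMGO, DPDPE or U69,593. Duplicate, three independent experiments.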
# [8] = molecular target: T1, Mu-type opioid receptor; experiment: Agonist activity at human MOR expressed in CHO cell membranes assessed as stimulation of [35S]-GTPgammaS binding incubated for 1 hr by liquid scintillation counting assay relative to DAMGO; format: functional; details: filed as agonist, time 60.0 min; outline: as §2
# [9] = molecular target: T1, Mu-type opioid receptor; experiment: Agonist activity at human MOR expressed in human U2OS cells assessed as increase in beta arrestin2 recruitment incubated for 90 mins by pathhunter beta-arrestin assay; format: cell-based
# Outline: (§3)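 U2OS cells stably coexpressing hMOR and enzyme acceptor-tagged β-arrestin-2, seeded at 5000 cells/well and kept 24 h at 37 °C. Graded peptide concentrations in PBS added for 90 min at 37 °C, then detection mix for 60 min at room temperature. Chemiluminescence read-out. EC50 and Emax (relative to DAMGO) by nonlinear regression. Duplicate, three independent experiments.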
# [10] = molecular target: T1, Mu-type opioid receptor; experiment: Agonist activity at human MOR expressed in human U2OS cells assessed as increase in beta arrestin2 recruitment incubated for 90 mins by pathhunter beta-arrestin assay relative to DAMGO; format: cell-based; details: filed as partial agonist; outline: as §3
# [11] = molecular target: T2, Delta-type opioid receptor; experiment: Agonist activity at human DOR stably expressed in CHO cell membranes assessed as stimulation of [35S]-GTPgammaS binding incubated for 1 hr by liquid scintillation counting assay; format: functional; outline: as §2
# [12] = molecular target: T2, Delta-type opioid receptor; experiment: Agonist activity at human DOR stably expressed in CHO cell membranes assessed as stimulation of [35S]-GTPgammaS binding incubated for 1 hr by liquid scintillation counting assay relative to DPDPE; format: functional; details: filed as agonist, time 60.0 min; outline: as §2
# [13] = molecular target: T3, Kappa-type opioid receptor; experiment: Agonist activity at human KOR stably expressed in CHO cell membranes assessed as stimulation of [35S]-GTPgammaS binding incubated for 1 hr by liquid scintillation counting assay; format: functional; outline: as §2
# [14] = molecular target: T3, Kappa-type opioid receptor; experiment: Agonist activity at human KOR stably expressed in CHO cell membranes assessed as stimulation of [35S]-GTPgammaS binding incubated for 1 hr by liquid scintillation counting assay relative to U69593; format: functional; details: time 60.0 min; outline: as §2
# [15] = molecular target: T4, Neurotensin receptor type 1; experiment: Agonist activity at human NTS1 expressed in HEK293 cells co-expressing Galphaq/RlucII/GFP10-Ggamma1/Gbeta1 assessed as increase in Galphaq activation incubated for 10 mins in presence of coelenterazine 400A by BRET assay; format: cell-based
# [16] = molecular target: T4, Neurotensin receptor type 1; experiment: Agonist activity at human NTS1 expressed in HEK293 cells co-expressing Galphaq/RlucII/GFP10-Ggamma1/Gbeta1 assessed as increase in Gq activation incubated for 10 mins in presence of coelenterazine 400A by BRET assay relative to NT (8-13); format: cell-based
Structure (SMILES),Ki [1] [nM],Ki [2] [nM],Ki [3] [nM],Ki [4] [nM],Ki [5] [nM],Ratio Ki [6],EC50 [7] [nM],Emax [8] [%],EC50 [9] [nM],Emax [10] [%],EC50 [11] [nM],Emax [12] [%],EC50 [13] [nM],Emax [14] [%],EC50 [15] [nM],Emax [16] [%]
Cc1cc(O)cc(C)c1C[C@H](NC(=O)[C@@H]1CCCN1C(=O)[C@H](CCCNC(=N)N)NC(=O)[C@H](CCCNC(=N)N)NC(=O)CCN1Cc2ccccc2C[C@H](NC(=O)[C@@H](CCCNC(=N)N)NC(=O)[C@@H](N)Cc2c(C)cc(O)cc2C)C1=O)C(=O)N[C@H](C(=O)N[C@@H](CC(C)C)C(=O)O)C(C)(C)C (H-[Dmt][dR][X1]RRP[Dmt][Tle]L-OH),1.11,159,102,0.78,0.03,2,9.12,96,1140,79,313,91,415,37,1.3,101
Cc1cc(O)cc(C)c1C[C@H](N)C(=O)N[C@H](CCCNC(=N)N)C(=O)N[C@H]1Cc2ccccc2CN(CCC(=O)N[C@@H](CCCCN)C(=O)N[C@@H](CCCCN)C(=O)N2CCC[C@H]2C(=O)N[C@@H](Cc2cccc(O)c2)C(=O)N[C@H](C(=O)N[C@@H](CC(C)C)C(=O)O)C(C)(C)C)C1=O (H-[Dmt][dR][X1]KKP[mTyr][Tle]L-OH),3.99,200,70.9,59,0.5,2,27.4,87,1270,66,452,90,401,30,15,90
Cc1cc(O)cc(C)c1C[C@H](N)C(=O)N[C@H](CCCNC(=N)N)C(=O)N[C@H]1Cc2ccccc2CN(CCC(=O)N[C@@H](CCCNC(=N)N)C(=O)N[C@@H](CCCNC(=N)N)C(=O)N2CCC[C@H]2C(=O)N[C@@H](Cc2cccc(O)c2)C(=O)N[C@H](C(=O)N[C@@H](CC(C)C)C(=O)O)C(C)(C)C)C1=O (H-[Dmt][dR][X1]RRP[mTyr][Tle]L-OH),1.73,60.9,19.9,12.4,0.33,2,6.49,95,359,81,177,110,424,28,6.7,95
CC(C)C[C@H](NC(=O)[C@@H](NC(=O)[C@H](Cc1ccc(O)cc1)NC(=O)[C@@H]1CCCN1C(=O)[C@H](CCCNC(=N)N)NC(=O)[C@@H](N)CCCNC(=N)N)C(C)(C)C)C(=O)O,–,–,–,–,–,–,–,–,–,–,–,–,–,–,–,97
Cc1cc(O)cc(C)c1C[C@H](NC(=O)[C@@H]1CCCN1C(=O)[C@H](CCCNC(=N)N)NC(=O)C[C@@H](N)CCCNC(=N)N)C(=O)N[C@H](C(=O)N[C@@H](CC(C)C)C(=O)O)C(C)(C)C,–,–,–,2.3,0.11,–,–,–,–,–,–,–,–,–,–,–
CC(C)C[C@H](NC(=O)[C@@H](NC(=O)[C@@H]1Cc2cc(O)ccc2CN1C(=O)[C@@H]1CCCN1C(=O)[C@H](CCCNC(=N)N)NC(=O)[C@@H](N)CCCNC(=N)N)C(C)(C)C)C(=O)O (H-RRP[X2][Tle]L-OH),–,–,–,6680,132,–,–,–,–,–,–,–,–,–,–,–
CC(C)C[C@H](NC(=O)[C@@H](NC(=O)[C@H](Cc1cccc(O)c1)NC(=O)[C@@H]1CCCN1C(=O)[C@H](CCCNC(=N)N)NC(=O)[C@@H](N)CCCNC(=N)N)C(C)(C)C)C(=O)O,–,–,–,93,24,–,–,–,–,–,–,–,–,–,–,–
